Laboratory results from PMC3148415 (Molecular pharmaceutics, 2011).

System: U87MG human glioma xenografts
Assay: Biodistribution in athymic nude mice bearing U87MG human glioma xenografts
Type: in vivo
Details: 4 h p.i., tail vein injection
Outline: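 Female athymic nu/nu mice carried U87MG xenografts (5 × 10^6 cells s.c. in both upper shoulder flanks) and were used 4 weeks after inoculation. HPLC-purified 64Cu tracer in saline (~30 μCi/mL, 0.20 μm filtered) was given at ~3 μCi by tail vein. Five mice per time point (0.5, 1, 2, 4, 24 h p.i.) were killed by pentobarbital overdose. Heart blood and organs were weighed and γ-counted, giving %ID/g and %ID/organ.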

[Cl][64Cu][Cl] [^64CuCl2]
tumor uptake: 1.8 %ID/g
